Published values from different studies.
Target: Mitogen-activated protein kinase kinase kinase 5 (MAP3K5, Homo sapiens, UniProt Q99683)
Sequence (Q99683 1-1374, as in one of the studies): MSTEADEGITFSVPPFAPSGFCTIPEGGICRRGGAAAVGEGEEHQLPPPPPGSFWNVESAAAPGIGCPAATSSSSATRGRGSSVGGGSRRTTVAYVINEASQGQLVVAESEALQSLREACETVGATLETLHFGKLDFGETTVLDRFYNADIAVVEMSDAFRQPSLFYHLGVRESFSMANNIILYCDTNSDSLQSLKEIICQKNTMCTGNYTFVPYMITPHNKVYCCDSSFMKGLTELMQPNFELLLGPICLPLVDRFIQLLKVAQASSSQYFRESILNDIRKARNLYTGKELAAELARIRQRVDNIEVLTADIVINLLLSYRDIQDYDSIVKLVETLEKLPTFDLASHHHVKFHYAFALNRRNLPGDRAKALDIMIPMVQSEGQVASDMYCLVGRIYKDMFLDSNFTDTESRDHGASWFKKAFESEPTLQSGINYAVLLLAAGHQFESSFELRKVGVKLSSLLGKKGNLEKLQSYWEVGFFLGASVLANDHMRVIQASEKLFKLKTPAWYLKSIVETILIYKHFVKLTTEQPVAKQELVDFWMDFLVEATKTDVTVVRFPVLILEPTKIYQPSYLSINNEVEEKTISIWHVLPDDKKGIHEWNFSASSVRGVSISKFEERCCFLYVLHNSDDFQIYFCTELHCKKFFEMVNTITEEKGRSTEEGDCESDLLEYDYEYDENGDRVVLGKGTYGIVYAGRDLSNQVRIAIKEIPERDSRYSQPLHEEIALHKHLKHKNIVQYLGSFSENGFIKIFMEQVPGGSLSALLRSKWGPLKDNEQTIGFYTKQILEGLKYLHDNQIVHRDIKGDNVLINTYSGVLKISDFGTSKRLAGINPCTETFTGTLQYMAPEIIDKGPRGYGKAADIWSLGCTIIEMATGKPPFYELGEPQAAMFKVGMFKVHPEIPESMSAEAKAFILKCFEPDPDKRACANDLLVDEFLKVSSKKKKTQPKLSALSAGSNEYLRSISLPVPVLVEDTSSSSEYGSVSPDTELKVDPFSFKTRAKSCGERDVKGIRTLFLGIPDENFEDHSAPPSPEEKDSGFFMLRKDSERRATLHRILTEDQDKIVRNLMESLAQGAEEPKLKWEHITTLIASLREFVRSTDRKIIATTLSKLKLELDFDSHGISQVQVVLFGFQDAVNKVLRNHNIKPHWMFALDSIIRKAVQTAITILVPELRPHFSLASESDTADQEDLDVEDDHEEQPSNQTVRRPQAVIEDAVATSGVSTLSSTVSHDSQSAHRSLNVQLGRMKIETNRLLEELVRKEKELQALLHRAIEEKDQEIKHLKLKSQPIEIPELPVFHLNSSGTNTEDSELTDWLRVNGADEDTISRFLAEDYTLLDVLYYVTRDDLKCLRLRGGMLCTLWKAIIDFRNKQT

CN(C)c1ncnc(-c2ccc3nc(Nc4cc(CN5CCN(C(=O)CC(F)(F)F)CC5)ccn4)[nH]c3c2)c1Cl
remaining binding (cell-free assay, competition with immobilised ligand; 1 µM): 100%

Cn1c2c(c3ccc(Cl)c(Cl)c31)C(C#N)C1(CCNCC1)NC2=O (racemic)
ΔTm (thermal stability, DSF; 10 µM): 0.1 °C

O=C(Nc1cnn(-c2csc(C(=O)NC3COC3)c2)c1)Nc1ccccc1Cl
remaining activity (enzyme activity, inhibitor; 5 µM): 91.2%

Cc1cnc(NC2CCOCC2)nc1-n1cnc(C(=O)NC(CN)c2cc(F)cc(Cl)c2)c1 (stereo not shown)
remaining activity (enzyme activity, inhibitor, radiometric; 1 µM): 105%

CCCOc1ccc(OC)c(F)c1C(=O)c1ccc(C(=O)N[C@@H]2CNC[C@H]2NC(=O)c2ccc3[nH]ncc3c2)cc1
remaining activity (enzyme activity, inhibitor; 10 µM): 83%

CC(C)c1ccc(NC(=O)c2cccs2)c(-c2nc3ccccc3[nH]c2=O)c1
activity vs control (enzyme activity, inhibitor; 1 µM): 107%

Cn1nc(C(F)(F)F)cc1-c1cnc(N2CCc3cc(S(=O)(=O)Nc4c(F)cc(Cl)cc4F)cc(N4CCCC4=O)c32)nc1
remaining binding (cell-free assay, competition with immobilised ligand; 1 µM): 100%

Cn1c2c(c3ccc(Cl)c(Cl)c31)C(C#N)C1(CCOCC1)NC2=O (stereo not shown)
ΔTm (thermal stability, DSF; 10 µM): 0.4 °C

CNCc1ccccc1-c1csc([C@@H](C)Nc2nc(C)nc3cc(OC)c(OC)cc23)c1
remaining binding (cell-free assay, competition with immobilised ligand; 1 µM): 91%

CCN(CC)CCNC(=O)c1c(C)[nH]c(/C=C2\C(=O)Nc3ccc(F)cc32)c1C
inhibition (enzyme activity, inhibitor; 10 µM): 38%

CN(C(=O)c1ccccc1)c1cc(N(C)c2ccc3c(c2)CCc2ccc(C(=O)NCCN4CCOCC4)cc2C3=O)ccc1F
remaining binding (cell-free assay, competition with immobilised ligand; 1 µM): 100%

COc1cc(Cl)c(C(=O)N[C@@H](CN[C@H]2CC[C@@H](N)CC2)Cc2ccc(C#N)cc2)cc1-c1ccc(CN[C@H](C)c2ccc(C)cc2)o1
remaining activity (enzyme activity, inhibitor; 1 µM): 94%

COc1cc(Nc2cnc(C#N)c(O[C@H](C)CN(C)C)n2)ncc1-c1cnn(C)c1
remaining activity (enzyme activity, inhibitor, radiometric; 1 µM): 95%

CNC(=O)c1cc(Oc2ccc(NC(=O)Nc3ccc(Cl)c(C(F)(F)F)c3)cc2)ccn1
inhibition (enzyme activity, inhibitor; 10 µM): 9%

FC(F)(F)Oc1cccc(-c2cnc3ccc(-c4ccncc4)nn23)c1
activity vs control (enzyme activity, inhibitor, radiometric; 5 µM): 104%

Nc1ncnc2occ(-c3ccc(NC(=O)Nc4cc(C(F)(F)F)ccc4F)cc3)c12
remaining signal (cell-free assay, inhibitor; 20 µM): 7.8%

O=C1Nc2ccc(Cl)cc2C1=Cc1cc(Cl)c(O)c(Cl)c1
remaining signal (cell-free assay; 0.5 µM): 106%

CCCCNc1ncc2c(-c3ccc(F)cc3)nn(C[C@H]3CC[C@H](N)CC3)c2n1
inhibition (target engagement in cells, inhibitor, chemoproteomics; 20 mM): -10.7%

CN1CCC2(CC1)NC(=O)c1c(c3ccc(Cl)c(Cl)c3n1C)C2C#N (racemic)
ΔTm (thermal stability, DSF; 10 µM): 0.3 °C

Cc1cc(NC(=O)c2cccc3cc(-c4cccc5[nH]nc(N)c45)ccc23)ccc1F
activity vs control (enzyme activity, inhibitor; 0.1 µM): 109%

C[S+]([O-])c1ccc(-c2nc(-c3ccncc3)c(-c3ccc(F)cc3)[nH]2)cc1 (stereo not shown)
remaining signal (cell-free assay; 0.5 µM): 107%

CNCc1ccc(-c2cc(-c3nc(-c4ccc(S(=O)(=O)C(C)C)cc4)cnc3N)on2)cc1
inhibition (enzyme activity, inhibitor; 0.4 µM): 0%

Cn1nc(C(=O)NCc2ccc(C(=O)O)cc2)cc1-c1ccc2[nH]ccc2c1
remaining binding (cell-free assay, competition with immobilised ligand; 0.1 µM): 86%

CC(C)(C)c1nc2c(s1)c1nc(N)ncc1c1ccc(NS(=O)(=O)c3c(F)cccc3F)c(F)c12
remaining activity (enzyme activity, inhibitor, radiometric; 1 µM): 104%

O=C(Nc1cnn(-c2csc(C(=O)NC3COC3)c2)c1)Nc1c(F)cccc1Cl
remaining activity (enzyme activity, inhibitor; 5 µM): 91.1%

CS(=O)(=O)N1CCCC(NC(=O)[C@H](CCC2CCCCC2)NC(=O)c2ccc(CNc3ncnc4c3nnn4-c3ccccc3)cc2)C1 (stereo partly shown)
remaining binding (cell-free assay, competition with immobilised ligand; 0.1 µM): 100%

Cn1c(=O)n(-c2ccc(C(C)(C)C#N)cc2)c2c3cc(-c4cnc5ccccc5c4)ccc3ncc21
remaining activity (enzyme activity, inhibitor; 10 µM): 106%

COc1cc(/C=C/C(=O)CC(=O)/C=C/c2ccc(O)c(OC)c2)ccc1O
activity vs control (enzyme activity, inhibitor; 1 µM): 101%

CCN1CCN(Cc2ccc(NC(=O)c3ccc(C)c(Oc4ccnc5[nH]ccc45)c3)cc2C(F)(F)F)CC1
inhibition (target engagement in cells, inhibitor, chemoproteomics; A-375; 0.5 µM): -10.5%

CCC1(CC)NC(=O)c2c(c3ccc(Cl)c(Cl)c3n2C)C1C#N (stereo not shown)
ΔTm (thermal stability, DSF; 10 µM): 0.7 °C

Cc1ccc(Nc2nccc(N(C)c3ccc4c(C)n(C)nc4c3)n2)cc1S(N)(=O)=O
inhibition (enzyme activity, inhibitor; 10 µM): 5%

NS(=O)(=O)c1cc(NC(=O)Cc2ccccc2)ccc1Oc1cccc(Cl)c1
remaining binding (cell-free assay, competition with immobilised ligand; 1 µM): 100%

Cn1c2c(c3ccc(Cl)c(Cl)c31)C(C#N)C(C)(C)NC2=O (stereo not shown)
ΔTm (thermal stability, DSF; 10 µM): 2.6 °C

CCN1CCN(Cc2ccc(NC(=O)c3ccc(C)c(/C=C/c4cnc5[nH]ccc5c4OC)c3)cc2C(F)(F)F)CC1
inhibition (target engagement in cells, inhibitor, chemoproteomics; A-375; 5 µM): -35.5%

Cc1ccc(NC(=O)c2ccc(C)c(C(F)(F)F)c2)cc1C#Cc1nn(C2CCC(O)CC2)c2ncnc(N)c12 (stereo not shown)
remaining signal (cell-free assay; 10 µM): 127%

CCCCN(CCCC)C(=O)CN1C[C@H](c2cc(OC)c3c(c2)OCO3)[C@@H](C(=O)O)[C@@H]1CC(C)(C)CCC
remaining binding (cell-free assay, competition with immobilised ligand; 1 µM): 100%

CCN1CCC2(CC1)NC(=O)c1c(c3ccc(Cl)c(Cl)c3n1C)C2C#N (racemic)
ΔTm (thermal stability, DSF; 10 µM): 0.1 °C
